A short description of data set [1]: folding enthalpy; higher = less favourable; fluorescence melt of hairpins on a sequencing array, two-state fit. As to conditions: sodium 0.088 M. The gist of the method: (§1)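 In 50 mM Na-HEPES pH 8.0 containing 25 mM NaCl, hairpins from the library on a sequenced MiSeq flow cell were imaged for Cy3 fluorescence at 2.5 °C steps up to 60 °C, with Cy3 and quencher oligos annealed. After normalisation to pre-quench Cy3 and to control constructs, two-state fits with bootstrapping gave melting temperature and folding enthalpy. Four replicates were combined by inverse-variance weighting, and fitted temperatures were shifted up by 9.35 °C to match UV melts.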

Data set [2] in a line: melting temperature; fluorescence melt of hairpins on a sequencing array, two-state fit, raised by 9.35 °C to match UV melts. The conditions noted are these: sodium 0.088 M. The method in brief:
as §1

We go through 37 sequences from the array DNA melting data of Ke et al. (doi:10.1101/2024.01.08.574731).

Regarding GATCGGTAGACCGATC ((((((....)))))), in data set [1], the folding enthalpy is -41.1 kcal/mol. Moreover, the Tm in data set [2] is 57 °C.

As to GGCTAAGGAAACTCAGCC ((((.((....)).)))), the folding enthalpy in data set [1] was -27.3 kcal/mol. Also, the Tm in data set [2] was determined as 38.1 °C.

Take GTAGTAGCGAAAGCTTAC (((..(((....)))))): the folding enthalpy in data set [1] is -11.3 kcal/mol. For the same sequence, in data set [2], the Tm stood at 30.5 °C.

Regarding GATCGGCGACCCGATC ((((((....)))))), in data set [1], the folding enthalpy is -34.2 kcal/mol. Besides, in data set [2], the Tm came out at 55.6 °C.

For the sequence GGATCAGAAATGATCC ((((((....)))))), in data set [1], the folding enthalpy was -36 kcal/mol. Also, the Tm in data set [2] came to 55.3 °C.

Turning to GCGGGGCGAAAGCCGAGC ((..(((....)))..)), the folding enthalpy in data set [1] was -24.9 kcal/mol. In addition, the Tm in data set [2] stood at 66.2 °C.

As for GTCAGACGAAAGTCGGAC (((.(((....))).))), the folding enthalpy in data set [1] was -35.5 kcal/mol. For the same sequence, the Tm in data set [2] is 63.1 °C.

For the sequence GTGCGTGGAAACACGTAC ((.((((....)))).)), the folding enthalpy in data set [1] is -32.8 kcal/mol. Moreover, the Tm in data set [2] was 56.1 °C.

For GCTCTGCGAAAGCATAGC (((.(((....))).))), in data set [1], the folding enthalpy is -41.8 kcal/mol. The Tm in data set [2] turned out to be 49.8 °C.

Take CGTACGGAAACGTCCACG ((((((....)))..))): in data set [1], the folding enthalpy is -12.1 kcal/mol. The Tm in data set [2] is 30.2 °C.

Take GCAAAGCGAAAGCACTGC (((..((....))..))): in data set [1], the folding enthalpy is -13.7 kcal/mol. Further, in data set [2], the Tm was found to be 37.7 °C.

As for GATCAAGACTTTGATC ((((((....)))))), the folding enthalpy in data set [1] was -35 kcal/mol. Also, the Tm in data set [2] worked out at 51.7 °C.

As for GCGACCGTTCGC ((((....)))), the folding enthalpy in data set [1] is -22.8 kcal/mol. Moreover, in data set [2], the Tm is 49.1 °C.

For the sequence GCCACGGGAAACCGCAGC ((..(((....)))..)), the folding enthalpy in data set [1] is -17.4 kcal/mol. The Tm in data set [2] was found to be 34.1 °C.

On to GCGAGCCGTCGC ((((....)))), for which, in data set [1], the folding enthalpy was -20 kcal/mol. Moreover, the Tm in data set [2] was 52.7 °C.

With GCAGCTGGAAACGGCTGC (((((.(....).))))), the folding enthalpy in data set [1] was -46.1 kcal/mol. Also, the Tm in data set [2] was 60.2 °C.

Take GGCACCGAAAGGTAGGCC ((((((....)))..))): the folding enthalpy in data set [1] was -29.7 kcal/mol. Moreover, the Tm in data set [2] stood at 52.7 °C.

On to GATCGATAAGTCGATC ((((((....)))))), for which, in data set [1], the folding enthalpy was -44 kcal/mol. Also, the Tm in data set [2] was 52.5 °C.

In the case of GTAGCGGGAAACCGCTGC (.(((((....))))).), the folding enthalpy in data set [1] was -17.3 kcal/mol. Also, the Tm in data set [2] was 59.7 °C.

As to GATCTCTGAGAGATC ((((((...)))))), the folding enthalpy in data set [1] is -32.5 kcal/mol. Moreover, the Tm in data set [2] is 52.1 °C.

Regarding GTCCCGCGAAAGCGAGAC (((.(((....))).))), the folding enthalpy in data set [1] is -32.5 kcal/mol. In data set [2], the Tm was determined as 55.7 °C.

GTCGCTCGAAAGAGAGAC (((.(((....))).))): the folding enthalpy in data set [1] is -42.9 kcal/mol. Also, the Tm in data set [2] amounted to 58.4 °C.

Take GATCTTTGAAAAGATC ((((((....)))))): in data set [1], the folding enthalpy is -29.4 kcal/mol. Moreover, the Tm in data set [2] came to 42.2 °C.

As for GCGTCCACACGC ((((....)))), the folding enthalpy in data set [1] is -27.1 kcal/mol. Moreover, in data set [2], the Tm came out at 52.4 °C.

Regarding GCATAACCGAAAGGTTGC (((..(((....)))))), the folding enthalpy in data set [1] was -15.4 kcal/mol. In data set [2], the Tm turned out to be 46.6 °C.

Consider GGCCGAGGAAACTCGACC ((.((((....)))).)), for which, in data set [1], the folding enthalpy was -35 kcal/mol. The Tm in data set [2] stood at 51.4 °C.

In the case of GATCGGGACGCCGATC ((((((....)))))), the folding enthalpy in data set [1] was -36.6 kcal/mol. Besides, the Tm in data set [2] stood at 59.5 °C.

Regarding GCACGCGGAAACACGCGC ((.((.(....).)).)), the folding enthalpy in data set [1] was -11.2 kcal/mol. Further, the Tm in data set [2] stood at 40.1 °C.

Consider GATCCAAGGATGGATC ((((((....)))))), for which the folding enthalpy in data set [1] was -27.5 kcal/mol. Further, the Tm in data set [2] worked out at 47.8 °C.

GTTGTCGAAAGACTCAAC ((((((....)))..))): the folding enthalpy in data set [1] is -11.7 kcal/mol. Besides, the Tm in data set [2] turned out to be 27.7 °C.

For the sequence GATCGTCGCAACGATC ((((((....)))))), the folding enthalpy in data set [1] is -38.1 kcal/mol. The Tm in data set [2] was 56.2 °C.

Consider GGAGCAGGAAACTGCCCC ((.((((....)))).)), for which the folding enthalpy in data set [1] was -17.4 kcal/mol. Moreover, in data set [2], the Tm was found to be 49.7 °C.

On to GCCGCGCGAAAGCCCCGC ((.(.((....)).).)), for which the folding enthalpy in data set [1] was -7.57 kcal/mol. Besides, the Tm in data set [2] is 33.3 °C.

With GGATCGGGAAACCGGTCC (((.(((....))).))), the folding enthalpy in data set [1] is -50.4 kcal/mol. Moreover, the Tm in data set [2] is 56.1 °C.

For the sequence GCGCGTGGAAACACGCAC (.(((((....))))).), the folding enthalpy in data set [1] is -9.64 kcal/mol. In data set [2], the Tm was 54.7 °C.

Regarding GACCAGGGAAACCCAGTC (((..((....))..))), the folding enthalpy in data set [1] is -18.4 kcal/mol. For the same sequence, in data set [2], the Tm worked out at 29.1 °C.

As for GATCCTACCTAGGATC ((((((....)))))), the folding enthalpy in data set [1] was -31.6 kcal/mol. The Tm in data set [2] is 53 °C.
